23 molecules from ChEMBL document CHEMBL1129594 (J Med Chem, 1996) can be followed below.

Experiment [1] deals with Mus musculus. As to the kind of experiment: Compound tested for in vivo writhing antinociceptive assay in mouse after subcutaneous administration. The format is functional. The settings on record: sc. The method in brief:
(§1)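 Female CD-1 mice (20 g), kept on 12 h light/12 h dark and fasted overnight, 10 per group. Drug or vehicle was given sc or orally 55 min before ip acetic acid (0.3 mL, 200 mM). Abdominal constrictions were counted over the 5 min starting 5 min after acid. Effect was taken as the drug/vehicle writhe ratio, and ED50 (dose halving writhes) came from a logistic fit with standard error.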
Background: Writhing tests count abdominal constrictions after an irritant is injected.

Experiment [2] concerns Cavia porcellus. In words: Threshold dose required to cause increase in airway opening pressure […] of guinea pig after intravenous administration.
Experiment [3] concerns Mus musculus. As to the kind of experiment: In vivo tail-flick latency after peroral administration in mouse as an evaluation of antinociceptive potency. The settings on record: po. The format is functional. On the technique in general: Thermal pain tests record how soon the animal reacts.
Experiment [4] concerns Mus musculus. As to the kind of experiment: In vivo tail-flick latency after subcutaneous administration in mouse as an evaluation of antinociceptive potency. In kind it is functional. The settings on record: sc.
Experiment [5] has as its system Cavia porcellus. As to the kind of experiment: Threshold dose required to cause increase in airway opening pressure […] of guinea pig after intravenous administration. The format is functional. The method, boiled down:
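Dunkin-Hartley guinea pigs (400-450 g, n = 4 per group) under urethane (2 g/kg), held at 37 °C. Carotid cannula for blood pressure, jugular cannula for iv drug. Tracheal cannula with ventilation at 60 strokes/min and 10 mL/kg tidal volume. Airway opening pressure was read by differential transducer on the tracheal side arm. Threshold iv dose raising Pao was recorded.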

In a further experiment the target is Vanilloid receptor (Rattus norvegicus, UniProt Q9ERZ8+Q9WUD2+O35433). As to the kind of experiment: Compound tested in vitro for [Ca2+] influx into neonatal rat dorsal root ganglia (DRG). In kind it is functional.
The test system of experiment [6] is Mus musculus. In words: Compound tested for in vivo writhing antinociceptive assay in mouse after peroral administration. In kind it is functional. The settings on record: po. The method in brief:
as §1

A word on the ED50: it is the midpoint of the dose-response relation. The low end stands for an effect at a small dose, the high end for a need for a large dose. In the case of `CCCCCCCC/C=C\CCCCCCCC(=O)NCc1ccc(OCCN)c(OC)c1`, the ED50 with Mus musculus [1] came to 3.06 µmol/kg; in the experiment with Mus musculus [3] it was 184 µmol/kg; with Mus musculus [4] it was 6.3 µmol/kg. This molecule also displayed a Dose in the experiment on Cavia porcellus [2] above 0.1 µM/kg. Regarding `COc1cc(CNC(=O)CCCC/C=C/C(C)C)ccc1O` [CAPSAICIN], the results for the ED50 in the experiment with Mus musculus [1], with Mus musculus [3] and with Mus musculus [4] were 5.72 µmol/kg, 962 µmol/kg and 10.3 µmol/kg, respectively. In the experiment with Cavia porcellus [5], the Dose stood at 0.018 µM/kg. In general, EC50 refers to the concentration needed to bring the measured effect to its halfway point. Lower therefore signals higher potency in that assay. Take `COc1cc(C/N=C(\S)NCCc2ccc(Cl)cc2Cl)ccc1O`: the EC50 at Vanilloid receptor was 130 nM.

`COc1cc(C/N=C(\S)NCCc2ccc(Cl)cc2)ccc1OCCN`: the ED50 in the experiment on Mus musculus [1] is 3.32 µmol/kg; in the experiment on Mus musculus [3], 22.9 µmol/kg; in the experiment on Mus musculus [4] it was 4.8 µmol/kg; with Mus musculus [6], 11.4 µmol/kg. In addition, the Dose with Cavia porcellus [5] was 0.137 µM/kg. As for `COc1cc(C/N=C(\S)NCCc2ccc(Cl)cc2Cl)ccc1OCCN`, on Vanilloid receptor, the EC50 came to 320 nM. Regarding `COc1cc(C/N=C(\S)NCCc2ccccc2)ccc1OCCN`, the EC50 at Vanilloid receptor is 2720 nM.

Molecule `COc1cc(C/N=C(\S)NCCc2ccc(Cl)cc2)ccc1OCCN(C)C` displayed an EC50 at Vanilloid receptor of 3520 nM. Take `COc1cc(C/N=C(\S)NCCc2ccc(Cl)cc2)ccc1OCCNC(=O)OC(C)(C)C`: the EC50 on Vanilloid receptor came out at 3000 nM. Turning to `COc1cc(C/N=C(\S)NCCc2ccc(C(C)(C)C)cc2)ccc1OCCN`, the EC50 on Vanilloid receptor amounted to 710 nM. As for `COc1cc(C/N=C(\S)NCCc2ccc(F)cc2)ccc1O`, the EC50 at Vanilloid receptor stood at 130 nM. As for `CCOC(=O)NCCOc1ccc(C/N=C(\S)NCCc2ccc(Cl)cc2)cc1OC`, the 50% effective concentration (EC50) on Vanilloid receptor stood at 6140 nM. For the molecule `COc1cc(CNC(=S)NCc2ccc(C(C)(C)C)cc2)ccc1O`, the EC50 at Vanilloid receptor was found to be 510 nM. With `COc1cc(C/N=C(\S)NCCc2ccccc2)ccc1O`, the EC50 at Vanilloid receptor was 480 nM. For `COc1cc(C/N=C(\S)NCCc2ccc(Cl)cc2)ccc1O`, on Vanilloid receptor, the EC50 was 56 nM. The results for the ED50 with Mus musculus [1], in the experiment with Mus musculus [3] and with Mus musculus [4] were 10.1 µmol/kg, 370 µmol/kg and 11.8 µmol/kg, respectively. The Dose in the experiment with Cavia porcellus [5] is 0.025 µM/kg. Take `COc1cc(C/N=C(\S)NCCc2ccc(F)cc2)ccc1OCCN`: the EC50 on Vanilloid receptor came out at 2300 nM. `COc1cc(C/N=C(\S)NCc2ccc(C(C)(C)C)cc2)ccc1OCCN`: the EC50 on Vanilloid receptor worked out at 170 nM. Besides, the ED50 in the experiment with Mus musculus [1] was determined as 0.49 µmol/kg; in the experiment on Mus musculus [3], 1.45 µmol/kg; in the experiment on Mus musculus [4] it was 0.4 µmol/kg; with Mus musculus [6], 2.55 µmol/kg. Also, the Dose in the experiment with Cavia porcellus [5] stood at 0.062 µM/kg. With `COc1cc(CN/C(S)=N/C=C\c2ccc(Cl)cc2)ccc1O`, at Vanilloid receptor, the concentration giving a half-maximal response (EC50) was found to be 41 nM. Take `CCCCCCCC/C=C\CCCCCCCC(=O)NCc1ccc(O)c(OC)c1` [OLVANIL]: the results for the ED50 in the experiment with Mus musculus [1], in the experiment on Mus musculus [3] and in the experiment on Mus musculus [4] were 2.1 µmol/kg, above 400 µmol/kg and 11.3 µmol/kg, respectively. The Dose in the experiment on Cavia porcellus [2] is above 0.1 µM/kg. In turn, `COc1cc(C/N=C(\S)NCCc2ccc(Cl)cc2)ccc1OCCN1C(=O)c2ccccc2C1=O` returned an EC50 on Vanilloid receptor of 53000 nM. Consider `COc1cc(C/N=C(\S)NCCc2ccc(Cl)cc2)ccc1OCCNC(C)=O`, for which, at Vanilloid receptor, the EC50 is 5130 nM. In turn, `COc1cc(C/N=C(\S)NCCc2ccc(Cl)cc2)ccc1OCC[N+](C)(C)C.O=C([O-])C(F)(F)F` had an EC50 at Vanilloid receptor above 100000 nM. For `COc1cc(CN/C(S)=N/C=C/c2ccc(Cl)cc2)ccc1O`, the EC50 on Vanilloid receptor was 410 nM. As to `CNCCOc1ccc(C/N=C(\S)NCCc2ccc(Cl)cc2)cc1OC`, on Vanilloid receptor, the EC50 worked out at 7030 nM.
